ChEMBL document CHEMBL5724801, “EUbOPEN Chemogenomics Library - Multiplex” (2024)
Values joined by “and” are separate entries in the source; they are usually repeats but may differ in a detail not shown here. Identical values can stand only once.

System: HEK-293T
Assay: Multiplex assay against HEK293T
Type: toxicity, cell-based
Conditions: human
In short: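 Live cells were stained at seeding with Hoechst33342, BioTracker Green Microtubule Cytoskeleton Dye, MitoTracker Red and Annexin V Alexa Fluor 680. Following compound addition, they were imaged on a CQ1 microscope at 37°C and 5% CO2 and gated by CellPathfinder machine learning into Hoechst high-intensity objects or normal cells, with normal cells split into healthy, pyknosed or fragmented nuclei and pyknosed cells into mitotic or apoptotic. Tubulin, mitochondrial-mass and membrane-permeability phenotypes are per cents of healthy-nucleus cells.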

[1] = 12 h, 1 µM, compound concentration 1 uM
[2] = 12 h, 10 µM, compound concentration 10 uM
[3] = 24 h, 1 µM, compound concentration 1 uM
[4] = 24 h, 10 µM, compound concentration 10 uM
[5] = 48 h, 1 µM, compound concentration 1 uM
[6] = 48 h, 10 µM, compound concentration 10 uM

**Q.** With `O=C(Nc1cc(C(F)(F)F)ccc1N1CCCCC1)c1ccncc1` as the compound, how does the “Population Apoptotic (%)” value [1] read?
**A.** 16.06% and 9.24%

**Q.** And the “Population Fragmented Nuclei (%)” value [1]?
**A.** 3.1% and 6.12%

**Q.** And the “Population Hoechst High Intensity Objects (%)” value [1]?
**A.** 0%

**Q.** What about the “Population Membrane Permeable-Phenotype (%)” value [1] of the same compound?
**A.** 0% and 10.53%

**Q.** And the “Population Mitochondria Different-Phenotype (%)” value [1]?
**A.** 30.11% and 10.53%

**Q.** What about the “Population Mitotic Cells (%)” value [1] of the same compound?
**A.** 83.94% and 90.76%

**Q.** What about the “Population Normal (%)” value [1] of the same compound?
**A.** 100%

**Q.** And the “Population Pyknosed Nuclei (%)” value [1]?
**A.** 42.41% and 80.95%

**Q.** And the “Total Cell Count” value [1]?
**A.** 323 and 147

**Q.** What about the “Population Apoptotic (%)” value [2] of the same compound?
**A.** 17.75% and 24.64%

**Q.** And the “Population Fragmented Nuclei (%)” value [2]?
**A.** 2.03% and 4.49%

**Q.** What about the “Population Healthy Nuclei (%)” value [2] of the same compound?
**A.** 48.84% and 17.98%

**Q.** And the “Population Hoechst High Intensity Objects (%)” value [2]?
**A.** 0.29% and 0%

**Q.** What about the “Population Membrane Permeable-Phenotype (%)” value [2] of the same compound?
**A.** 0% and 3.12%

**Q.** And the “Population Mitochondria Different-Phenotype (%)” value [2]?
**A.** 41.07% and 18.75%

**Q.** What about the “Population Mitotic Cells (%)” value [2] of the same compound?
**A.** 82.25% and 75.36%

**Q.** And the “Population Normal (%)” value [2]?
**A.** 99.71% and 100%

**Q.** What about the “Population Pyknosed Nuclei (%)” value [2] of the same compound?
**A.** 49.13% and 77.53%

**Q.** What about the “Population Tubulin-Different-Phenotype (%)” value [2] of the same compound?
**A.** 26.79% and 53.12%

**Q.** And the “Total Cell Count” value [2]?
**A.** 345 and 178

**Q.** And the “Population Apoptotic (%)” value [3]?
**A.** 12.5% and 17.7%

**Q.** And the “Population Fragmented Nuclei (%)” value [3]?
**A.** 1.79% and 1.82%

**Q.** And the “Population Healthy Nuclei (%)” value [3]?
**A.** 72.45% and 29.7%

**Q.** And the “Population Hoechst High Intensity Objects (%)” value [3]?
**A.** 0%

**Q.** What about the “Population Membrane Permeable-Phenotype (%)” value [3] of the same compound?
**A.** 1.48% and 2.04%

**Q.** And the “Population Mitochondria Different-Phenotype (%)” value [3]?
**A.** 13.33% and 12.24%

**Q.** What about the “Population Mitotic Cells (%)” value [3] of the same compound?
**A.** 87.5% and 82.3%

**Q.** And the “Population Normal (%)” value [3]?
**A.** 100%

**Q.** What about the “Population Pyknosed Nuclei (%)” value [3] of the same compound?
**A.** 25.76% and 68.48%

**Q.** What about the “Population Tubulin-Different-Phenotype (%)” value [3] of the same compound?
**A.** 11.36% and 12.24%

**Q.** What about the “Population Apoptotic (%)” value [4] of the same compound?
**A.** 30.61% and 27.07%

**Q.** What about the “Population Fragmented Nuclei (%)” value [4] of the same compound?
**A.** 1.11% and 2%

**Q.** What about the “Population Healthy Nuclei (%)” value [4] of the same compound?
**A.** 66.15% and 31.5%

**Q.** What about the “Population Hoechst High Intensity Objects (%)” value [4] of the same compound?
**A.** 0.22% and 0.5%

**Q.** What about the “Population Membrane Permeable-Phenotype (%)” value [4] of the same compound?
**A.** 1.68% and 0%

**Q.** And the “Population Mitochondria Different-Phenotype (%)” value [4]?
**A.** 34.01% and 33.33%

**Q.** And the “Population Mitotic Cells (%)” value [4]?
**A.** 69.39% and 72.93%

**Q.** And the “Population Normal (%)” value [4]?
**A.** 99.78% and 99.5%

**Q.** What about the “Population Pyknosed Nuclei (%)” value [4] of the same compound?
**A.** 32.74% and 66.5%

**Q.** What about the “Population Tubulin-Different-Phenotype (%)” value [4] of the same compound?
**A.** 39.39% and 14.29%

**Q.** What about the “Total Cell Count” value [4] of the same compound?
**A.** 450 and 201

**Q.** And the “Population Apoptotic (%)” value [5]?
**A.** 6.88% and 14.29%

**Q.** What about the “Population Fragmented Nuclei (%)” value [5] of the same compound?
**A.** 2.64% and 3.08%

**Q.** And the “Population Healthy Nuclei (%)” value [5]?
**A.** 85.29% and 66.08%

**Q.** And the “Population Hoechst High Intensity Objects (%)” value [5]?
**A.** 0%

**Q.** And the “Population Membrane Permeable-Phenotype (%)” value [5]?
**A.** 5.84% and 0.67%

**Q.** And the “Population Mitochondria Different-Phenotype (%)” value [5]?
**A.** 15.38% and 28.67%

**Q.** And the “Population Mitotic Cells (%)” value [5]?
**A.** 93.12% and 85.71%

**Q.** What about the “Population Normal (%)” value [5] of the same compound?
**A.** 100%

**Q.** What about the “Population Pyknosed Nuclei (%)” value [5] of the same compound?
**A.** 12.07% and 30.84%

**Q.** And the “Population Apoptotic (%)” value [6]?
**A.** 17.89% and 16.19%

**Q.** What about the “Population Fragmented Nuclei (%)” value [6] of the same compound?
**A.** 3.13% and 3.08%

**Q.** And the “Population Healthy Nuclei (%)” value [6]?
**A.** 80.83% and 56.54%

**Q.** And the “Population Hoechst High Intensity Objects (%)” value [6]?
**A.** 0% and 0.76%

**Q.** And the “Population Membrane Permeable-Phenotype (%)” value [6]?
**A.** 5.97% and 2.72%

**Q.** What about the “Population Mitochondria Different-Phenotype (%)” value [6] of the same compound?
**A.** 47.9% and 43.54%

**Q.** What about the “Population Mitotic Cells (%)” value [6] of the same compound?
**A.** 82.11% and 83.81%

**Q.** What about the “Population Normal (%)” value [6] of the same compound?
**A.** 100% and 99.24%

**Q.** What about the “Population Pyknosed Nuclei (%)” value [6] of the same compound?
**A.** 16.04% and 40.38%

**Q.** What about the “Total Cell Count” value [6] of the same compound?
**A.** 767 and 262

**Q.** What does the source list for `C[C@H](C[C@H](N)C(=O)O)C(=O)O` [2S,4R-4-METHYLGLUTAMATE]?
**A.** Population Apoptotic (%) [1]: 6.61% and 13.76%; Population Fragmented Nuclei (%) [1]: 2.69% and 5.93%; Population Hoechst High Intensity Objects (%) [1]: 0.59% and 0.74%; Population Membrane Permeable-Phenotype (%) [1]: 0% and 5.56%; Population Mitochondria Different-Phenotype (%) [1]: 31.22% and 27.78%; Population Mitotic Cells (%) [1]: 93.39% and 86.24%; Population Normal (%) [1]: 99.41% and 99.26%; Population Pyknosed Nuclei (%) [1]: 36.12% and 80.74%; Total Cell Count [1]: 337 and 136; Population Apoptotic (%) [2]: 7.2% and 16.44%; Population Fragmented Nuclei (%) [2]: 3.38% and 3.49%; Population Hoechst High Intensity Objects (%) [2]: 0%; Population Membrane Permeable-Phenotype (%) [2]: 0%; Population Mitochondria Different-Phenotype (%) [2]: 31.06% and 20%; Population Mitotic Cells (%) [2]: 92.8% and 83.56%; Population Normal (%) [2]: 100%; Population Pyknosed Nuclei (%) [2]: 42.23% and 84.88%; Population Tubulin-Different-Phenotype (%) [2]: 3.73% and 10%; Total Cell Count [2]: 296 and 172; Population Apoptotic (%) [3]: 6.4% and 17.39%; Population Fragmented Nuclei (%) [3]: 1.63% and 2.47%; Population Healthy Nuclei (%) [3]: 75.77% and 26.54%; Population Hoechst High Intensity Objects (%) [3]: 0.36% and 0%; Population Membrane Permeable-Phenotype (%) [3]: 1.67% and 0%; Population Mitochondria Different-Phenotype (%) [3]: 13.13% and 13.95%; Population Mitotic Cells (%) [3]: 93.6% and 82.61%; Population Normal (%) [3]: 99.64% and 100%; Population Tubulin-Different-Phenotype (%) [3]: 10.5% and 2.33%; Population Apoptotic (%) [4]: 10.99% and 23.73%; Population Fragmented Nuclei (%) [4]: 1.21% and 2.99%; Population Healthy Nuclei (%) [4]: 80.4% and 38.31%; Population Hoechst High Intensity Objects (%) [4]: 0%; Population Membrane Permeable-Phenotype (%) [4]: 0.5% and 0%; Population Mitochondria Different-Phenotype (%) [4]: 14.57% and 6.49%; Population Mitotic Cells (%) [4]: 89.01% and 76.27%; Population Normal (%) [4]: 100%; Population Tubulin-Different-Phenotype (%) [4]: 7.29% and 2.6%; Total Cell Count [4]: 495 and 201; Population Fragmented Nuclei (%) [5]: 3.3% and 2.56%; Population Healthy Nuclei (%) [5]: 86.59% and 58.46%; Population Hoechst High Intensity Objects (%) [5]: 0% and 2.5%; Population Membrane Permeable-Phenotype (%) [5]: 4.15% and 2.63%; Population Mitochondria Different-Phenotype (%) [5]: 11.93% and 28.95%; Population Mitotic Cells (%) [5]: 93.48% and 76.32%; Population Normal (%) [5]: 100% and 97.5%; Population Apoptotic (%) [6]: 11.21% and 22.54%; Population Fragmented Nuclei (%) [6]: 1.13% and 2.5%; Population Healthy Nuclei (%) [6]: 90.25% and 75.31%; Population Hoechst High Intensity Objects (%) [6]: 0% and 0.93%; Population Membrane Permeable-Phenotype (%) [6]: 3.93% and 1.24%; Population Mitochondria Different-Phenotype (%) [6]: 12.14% and 16.6%; Population Mitotic Cells (%) [6]: 88.79% and 77.46%; Population Normal (%) [6]: 100% and 99.07%; Population Pyknosed Nuclei (%) [6]: 8.62% and 22.19%
